The source of these data is ChEMBL document CHEMBL1149257, “Tetrasubstituted imidazole inhibitors of cytokine release: probing substituents in the N-1 position” (J Med Chem, 2004).

For series [1], the target named is Mitogen-activated protein kinase 14 (Homo sapiens, UniProt Q16539). Description: Inhibition of mitogen-activated protein kinase p38 alpha.
Series [2] relates to Blood. Nature of the series: Inhibition of LPS-induced TNFalpha production in human whole blood. Format: functional, tissue-based. Put shortly:
(§1)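 Fresh blood from healthy human donors, preincubated 15 min at 37 °C, 5% CO2, with serially diluted compound in Cremophor EL/ethanol (1:1); 1% Cremophor EL/ethanol as control. Stimulated with LPS 1 μg/mL for 4 h at 37 °C, stopped on ice and centrifuged. TNFα and IL-1β in the supernatant measured by ELISA. IC50 from percent reduction versus control; mean of two independent experiments unless stated.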

Series [3] has as its system Blood. Nature of the series: Inhibition of LPS-induced IL1 beta production in human whole blood. Format: functional, tissue-based. Put shortly:
as §1

The next series concerns the target CYP2C9 (Homo sapiens, UniProt P11712). Nature of the series: Inhibition of human liver CYP2C9 at 10 uM. Format: ADME. In a few lines:
(§2)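 Each isoform tested with the compound at a single concentration of 10 μM in phosphate buffer (pH 7.4) containing 0.1% DMSO; read out as percent inhibition of enzyme activity. Other conditions follow a previously reported protocol.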

For another series, the target named is CYP2D6 (Homo sapiens, UniProt P10635). Description: Inhibition of human liver CYP2D6 at 10 uM. Format: ADME. Put shortly: as §2
Chain of CYP2D6 (P10635 whole entry): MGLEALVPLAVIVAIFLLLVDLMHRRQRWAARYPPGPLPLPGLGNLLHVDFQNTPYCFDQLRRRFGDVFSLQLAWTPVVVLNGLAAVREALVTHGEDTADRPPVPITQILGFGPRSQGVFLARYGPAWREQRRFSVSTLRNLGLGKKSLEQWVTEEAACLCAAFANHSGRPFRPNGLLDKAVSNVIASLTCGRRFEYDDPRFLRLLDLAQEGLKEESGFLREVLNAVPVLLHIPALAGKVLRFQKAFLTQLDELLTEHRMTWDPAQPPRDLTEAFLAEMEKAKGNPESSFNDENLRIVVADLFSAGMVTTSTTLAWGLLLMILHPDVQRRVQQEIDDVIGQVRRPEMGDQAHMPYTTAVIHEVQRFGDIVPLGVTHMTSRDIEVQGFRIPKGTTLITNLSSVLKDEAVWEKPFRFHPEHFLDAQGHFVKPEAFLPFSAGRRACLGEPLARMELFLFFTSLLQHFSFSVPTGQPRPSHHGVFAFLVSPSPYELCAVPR
The target in a further series is CYP2C19 (Homo sapiens, UniProt P33261). Description: Inhibition of human liver CYP2C19 at 10 uM. Format: ADME. Put shortly:
as §2

In another series the target is CYP3A4 (Homo sapiens, UniProt P08684). Description: Inhibition of human liver CYP3A4 at 10 uM. Format: ADME. In a few lines: as §2
Chain of CYP3A4 (P08684 whole entry): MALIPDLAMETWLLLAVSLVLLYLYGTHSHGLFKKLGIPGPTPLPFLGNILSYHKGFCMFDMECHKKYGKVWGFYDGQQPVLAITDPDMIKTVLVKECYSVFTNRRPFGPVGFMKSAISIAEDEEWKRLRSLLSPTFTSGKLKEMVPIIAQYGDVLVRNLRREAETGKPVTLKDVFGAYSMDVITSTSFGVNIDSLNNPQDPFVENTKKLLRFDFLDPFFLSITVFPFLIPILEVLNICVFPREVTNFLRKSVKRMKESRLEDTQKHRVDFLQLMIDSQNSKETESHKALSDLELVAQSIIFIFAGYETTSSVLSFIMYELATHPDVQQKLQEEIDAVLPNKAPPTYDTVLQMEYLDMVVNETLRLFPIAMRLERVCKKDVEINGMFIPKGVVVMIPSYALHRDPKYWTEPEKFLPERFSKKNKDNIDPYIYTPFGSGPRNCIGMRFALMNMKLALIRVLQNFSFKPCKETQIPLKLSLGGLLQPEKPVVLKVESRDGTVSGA
Another series deals with T1, CYP1A2 (Homo sapiens, UniProt P05177).
T1 sequence (P05177 whole entry): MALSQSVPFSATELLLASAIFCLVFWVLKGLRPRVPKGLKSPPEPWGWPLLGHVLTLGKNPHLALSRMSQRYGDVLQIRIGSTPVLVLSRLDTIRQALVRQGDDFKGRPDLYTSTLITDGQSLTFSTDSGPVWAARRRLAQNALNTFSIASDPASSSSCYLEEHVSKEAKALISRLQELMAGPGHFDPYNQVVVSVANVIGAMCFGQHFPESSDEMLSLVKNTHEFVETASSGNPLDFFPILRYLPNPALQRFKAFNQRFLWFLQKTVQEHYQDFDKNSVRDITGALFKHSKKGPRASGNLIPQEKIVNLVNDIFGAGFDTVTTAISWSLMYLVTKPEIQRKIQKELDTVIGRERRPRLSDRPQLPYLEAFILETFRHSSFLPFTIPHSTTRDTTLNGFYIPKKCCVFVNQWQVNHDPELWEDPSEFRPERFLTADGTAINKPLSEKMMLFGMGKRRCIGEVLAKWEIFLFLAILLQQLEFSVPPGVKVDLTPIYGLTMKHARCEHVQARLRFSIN
Nature of the series: Inhibition of human liver CYP1A2 at 10 uM. In kind it is ADME. In a few lines: as §2

Structures are written as SMILES.

Chain of CYP2C9 (P11712 whole entry, canonical isoform): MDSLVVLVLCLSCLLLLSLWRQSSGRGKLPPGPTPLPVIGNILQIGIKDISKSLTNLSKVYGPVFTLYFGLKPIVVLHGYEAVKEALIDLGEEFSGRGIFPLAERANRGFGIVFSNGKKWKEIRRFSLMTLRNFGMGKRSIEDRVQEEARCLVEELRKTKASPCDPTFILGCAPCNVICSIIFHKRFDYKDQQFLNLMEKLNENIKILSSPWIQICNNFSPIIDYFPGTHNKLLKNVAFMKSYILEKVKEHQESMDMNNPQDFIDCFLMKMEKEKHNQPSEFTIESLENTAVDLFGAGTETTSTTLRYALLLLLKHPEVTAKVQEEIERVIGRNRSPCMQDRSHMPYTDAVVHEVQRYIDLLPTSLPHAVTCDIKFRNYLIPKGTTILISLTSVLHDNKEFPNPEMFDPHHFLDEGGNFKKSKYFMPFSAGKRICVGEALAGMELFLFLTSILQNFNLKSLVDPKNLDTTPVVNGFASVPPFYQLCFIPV
Chain of CYP2C19 (P33261 whole entry): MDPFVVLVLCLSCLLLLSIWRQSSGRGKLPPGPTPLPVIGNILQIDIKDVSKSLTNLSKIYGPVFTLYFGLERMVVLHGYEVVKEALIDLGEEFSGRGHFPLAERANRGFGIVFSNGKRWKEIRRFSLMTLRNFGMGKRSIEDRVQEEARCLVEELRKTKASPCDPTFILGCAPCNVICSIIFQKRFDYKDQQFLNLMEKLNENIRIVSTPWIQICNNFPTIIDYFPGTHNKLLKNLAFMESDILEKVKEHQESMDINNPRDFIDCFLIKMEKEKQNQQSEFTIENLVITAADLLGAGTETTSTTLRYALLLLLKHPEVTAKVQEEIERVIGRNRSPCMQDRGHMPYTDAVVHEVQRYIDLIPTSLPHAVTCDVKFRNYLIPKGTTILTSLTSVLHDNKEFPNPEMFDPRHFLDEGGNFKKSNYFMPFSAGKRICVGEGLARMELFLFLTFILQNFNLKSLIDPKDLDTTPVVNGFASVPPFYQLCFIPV
Chain of Mitogen-activated protein kinase 14 (Q16539 whole entry): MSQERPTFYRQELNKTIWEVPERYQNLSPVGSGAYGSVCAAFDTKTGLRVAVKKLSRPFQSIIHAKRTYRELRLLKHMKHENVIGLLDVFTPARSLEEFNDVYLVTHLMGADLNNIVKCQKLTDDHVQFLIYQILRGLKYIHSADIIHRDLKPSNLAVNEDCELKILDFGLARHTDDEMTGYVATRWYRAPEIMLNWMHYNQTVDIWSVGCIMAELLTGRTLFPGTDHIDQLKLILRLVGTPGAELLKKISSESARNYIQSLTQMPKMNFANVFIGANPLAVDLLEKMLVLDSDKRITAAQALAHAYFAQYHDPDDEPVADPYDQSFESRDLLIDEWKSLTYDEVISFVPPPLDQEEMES

Broadly, the IC50 is the concentration needed to halve the response being measured. High values mean a need for much substance, low ones inhibition by little substance. The compound `CC(=O)Nc1cc(-c2c(-c3ccc(F)cc3)nc(SCc3ccc([S+](C)[O-])cc3)n2C2CC(C)(C)NC(C)(C)C2)ccn1` (stereo not given) registered a half-maximal inhibitory concentration (IC50) in series [1] greater than 10 µM.
Compound `CC(=O)NCCn1c(SCc2ccc([S+](C)[O-])cc2)nc(-c2ccc(F)cc2)c1-c1ccnc(NC(C)=O)c1` (stereo not given) registered an IC50 in series [1] greater than 10 µM.
For `COCCCn1c(SC)nc(-c2ccc(F)cc2)c1-c1ccnc(NC(C)=O)c1`, the IC50 stood at 17.8 µM in the series with Blood [2], 0.205 µM in series [1] and 18.2 µM in the series with Blood [3].
In turn, `CC(=O)Nc1cc(-c2c(-c3ccc(F)cc3)nc(SCc3ccc([S+](C)[O-])cc3)n2CCOCCO)ccn1` (stereo not given) displayed an IC50 in series [1] greater than 10 µM.
`CC(=O)Nc1cc(-c2c(-c3ccc(F)cc3)nc(SCc3ccc([S+](C)[O-])cc3)n2CC(C)O)ccn1` (stereo not given) registered an IC50 in series [1] greater than 10 µM.
Still for that read-out and setting: under `COCCn1c(SCc2ccc([S+](C)[O-])cc2)nc(-c2ccc(F)cc2)c1-c1ccnc(NC(C)=O)c1` (stereo not given) stands 0.15 µM; under `CC(=O)Nc1cc(-c2c(-c3ccc(F)cc3)nc(SCCC(=O)N3CCOCC3)n2CCCO)ccn1`, 9.5 µM.
On the same count and under the same terms, under `C#CCOCCn1c(SCc2ccc([S+](C)[O-])cc2)nc(-c2ccc(F)cc2)c1-c1ccnc(NC(C)=O)c1` (stereo not given) stands 4.97 µM; under `CSc1nc(-c2ccc(F)cc2)c(-c2ccnc(NC(C)=O)c2)n1CC1COC(C)(C)O1` (stereo not given), 3.73 µM.
The inhibition is the change of the read-out against control, counted positive when it falls. Read a high inhibition as strong suppression. On to `COCCn1c(SC)nc(-c2ccc(F)cc2)c1-c1ccnc(NC(C)=O)c1`, for which the inhibition at 10 µM against CYP2C9 was 23.5%; against CYP2D6, 3.5%; against CYP2C19, 70.5%; against CYP3A4, 62%; at CYP1A2, 0%. Besides, the IC50 in the series with Blood [2] turned out to be 32.8 µM; in series [1], 0.218 µM; with Blood [3] it was 30.5 µM.
Compound `CC(=O)Nc1cc(-c2c(-c3ccc(F)cc3)nc(SCc3ccc([S+](C)[O-])cc3)n2CCO)ccn1` (stereo not given) registered an IC50 in series [1] of 2.24 µM.
`CC(=O)Nc1cc(-c2c(-c3ccc(F)cc3)nc(SCc3ccc([S+](C)[O-])cc3)n2C)ccn1` (stereo not given) came in with an IC50 in series [1] of 5.85 µM.
The same measure, in the same setting: under `CSCCn1c(SCc2ccc([S+](C)[O-])cc2)nc(-c2ccc(F)cc2)c1-c1ccnc(NC(C)=O)c1` (stereo not given) stands 2.38 µM.
`CSc1nc(-c2ccc(F)cc2)c(-c2ccnc(NC(C)=O)c2)n1CCO`: the half-inhibitory concentration (IC50) in the series with Blood [2] is 35.8 µM; in series [1] it was 0.398 µM; in the series on Blood [3], 33.2 µM.
The compound `CSc1nc(-c2ccc(F)cc2)c(-c2ccnc(NC(C)=O)c2)n1CCNC(C)=O` displayed a 50% inhibitory concentration (IC50) in series [1] of 7.29 µM.
In the case of `CSCCn1c(SC)nc(-c2ccc(F)cc2)c1-c1ccnc(NC(C)=O)c1`, the half-inhibitory concentration (IC50) was determined as 44.2 µM in the series on Blood [2], 0.431 µM in series [1] and 36.4 µM with Blood [3].
Consider `CSc1nc(-c2ccc(F)cc2)c(-c2ccnc(NC(C)=O)c2)n1CCN(C)C`, for which half-maximal inhibition in series [1] (IC50) was put at 2.41 µM.
With `CSc1nc(-c2ccc(F)cc2)c(-c2ccnc(NC(C)=O)c2)n1CCOCCO`, the inhibition at 10 µM against CYP2C9 worked out at 18.5%; against CYP2D6 it was 0%; at CYP2C19 it was 19%; against CYP3A4 it was 38%; against CYP1A2, 0%. Further, the figures for the 50% inhibitory concentration (IC50) (with Blood [2]; in series [1]; with Blood [3]) were greater than 100 µM, 8.48 µM and greater than 100 µM, respectively.
In series [1], `CSc1nc(-c2ccc(F)cc2)c(-c2ccnc(NC(C)=O)c2)n1CCCN1CCOCC1` came in with a 50% inhibitory concentration (IC50) of 6.28 µM.
For `C=CCOCCn1c(SCc2ccc([S+](C)[O-])cc2)nc(-c2ccc(F)cc2)c1-c1ccnc(NC(C)=O)c1` (stereo not given), in series [1], the IC50 is greater than 10 µM.
In turn, `CC(=O)Nc1cc(-c2c(-c3ccc(F)cc3)nc(SCCC(=O)N3CCOCC3)n2CCO)ccn1` came in with an IC50 in series [1] of 2.51 µM.
On to `CSc1nc(-c2ccc(F)cc2)c(-c2ccnc(NC(C)=O)c2)n1CCCO`, for which the half-inhibitory concentration (IC50) in the series on Blood [2] amounted to 20.5 µM; in series [1], 0.813 µM; in the series with Blood [3] it was 13.8 µM.
With `CSc1nc(-c2ccc(F)cc2)c(-c2ccnc(NC(C)=O)c2)n1CC(C)O` (stereo not given), half-maximal inhibition in series [1] (IC50) was put at 8.69 µM.
In series [1], `CCOC(=O)N1CCC(n2c(SC)nc(-c3ccc(F)cc3)c2-c2ccnc(NC(C)=O)c2)CC1` registered an IC50 greater than 10 µM.
With `CSc1nc(-c2ccc(F)cc2)c(-c2ccnc(NC(C)=O)c2)n1CCN1CCCCC1`, the inhibition at 10 µM was 5% against CYP2C9; 77.5% on CYP2D6; 41% at CYP2C19; 97% at CYP3A4; 12% on CYP1A2. Moreover, the half-maximal inhibitory concentration (IC50) with Blood [2] is greater than 10 µM; in series [1], 1.34 µM; in the series on Blood [3] it was greater than 10 µM.
Compound `COC(Cn1c(SC)nc(-c2ccc(F)cc2)c1-c1ccnc(NC(C)=O)c1)OC` registered an IC50 in series [1] of 4.1 µM.
As to `CSc1nc(-c2ccc(F)cc2)c(-c2ccnc(NC(C)=O)c2)n1CCN1CCOCC1`, the IC50 in the series on Blood [2] is greater than 10 µM; in series [1], 2.03 µM; in the series on Blood [3], greater than 10 µM.
`CC(=O)Nc1cc(-c2c(-c3ccc(F)cc3)nc(SCc3ccc([S+](C)[O-])cc3)n2CCCN2CCOCC2)ccn1` (stereo not given): the half-inhibitory concentration (IC50) in series [1] is greater than 10 µM.
The same measure, in the same setting: under `CC(=O)Nc1cc(-c2c(-c3ccc(F)cc3)nc(SCCCC(=O)N3CCOCC3)n2CCO)ccn1` stands 2 µM.
For the compound `C#CCOCCn1c(SC)nc(-c2ccc(F)cc2)c1-c1ccnc(NC(C)=O)c1`, the concentration for half-maximal inhibition (IC50) with Blood [2] is 40 µM; in series [1] it was 0.666 µM; with Blood [3], 13.9 µM.
For `COCCCn1c(SCc2ccc([S+](C)[O-])cc2)nc(-c2ccc(F)cc2)c1-c1ccnc(NC(C)=O)c1` (stereo not given), in series [1], half-maximal inhibition (IC50) was put at 1.31 µM.
As for `C=CCOCCn1c(SC)nc(-c2ccc(F)cc2)c1-c1ccnc(NC(C)=O)c1`, the results for the IC50 (in the series on Blood [2]; in series [1]; in the series with Blood [3]) were greater than 100 µM, 1.85 µM and 48.5 µM, respectively.
As to `COCCCn1c(SCCC(=O)N2CCOCC2)nc(-c2ccc(F)cc2)c1-c1ccnc(NC(C)=O)c1`, the half-inhibitory concentration (IC50) in series [1] is greater than 10 µM.
Turning to `COCCn1c(SCCC(=O)N2CCOCC2)nc(-c2ccc(F)cc2)c1-c1ccnc(NC(C)=O)c1`, the IC50 in series [1] turned out to be 0.46 µM.
In series [1], `CC(=O)Nc1cc(-c2c(-c3ccc(F)cc3)nc(SCc3ccc([S+](C)[O-])cc3)n2CCN2CCCCC2)ccn1` (stereo not given) registered a concentration for half-maximal inhibition (IC50) of 4.43 µM.
